In ChEMBL document CHEMBL1147671, “Application of the Goldilocks effect to the design of potent and selective inhibitors of phenylethanolamine N-methyltransferase: balancing pKa and steric effects in the optimization of 3-methyl-1,2,3,4-tetrahydroisoquinoline inhibitors by beta-fluorination” (J Med Chem, 2006) one finds Ki and pKa data, which are given here for 19 compounds.

By Ki is commonly meant the dissociation constant of the complex between target and ligand, obtained from inhibition or displacement. Broadly, the pKa is the pH at which an ionisable group is half protonated. High values mean a group that holds its proton tightly, low ones a group that gives up its proton readily.

Data set [1] addresses T1, Adrenergic receptor alpha-2 (Rattus norvegicus, UniProt P22086+P19328+P22909).
T1 sequence (P22086 whole entry): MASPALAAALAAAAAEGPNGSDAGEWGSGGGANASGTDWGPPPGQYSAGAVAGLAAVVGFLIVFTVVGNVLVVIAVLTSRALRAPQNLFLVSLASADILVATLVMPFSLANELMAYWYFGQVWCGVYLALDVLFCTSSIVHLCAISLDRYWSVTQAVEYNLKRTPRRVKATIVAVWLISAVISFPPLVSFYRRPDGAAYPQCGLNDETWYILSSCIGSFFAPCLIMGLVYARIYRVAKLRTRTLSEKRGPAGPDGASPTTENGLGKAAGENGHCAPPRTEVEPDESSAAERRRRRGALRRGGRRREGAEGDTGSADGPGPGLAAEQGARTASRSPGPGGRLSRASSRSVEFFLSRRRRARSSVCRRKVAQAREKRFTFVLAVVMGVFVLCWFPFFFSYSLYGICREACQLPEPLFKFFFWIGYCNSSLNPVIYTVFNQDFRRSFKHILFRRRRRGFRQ
T1 sequence (P19328 whole entry): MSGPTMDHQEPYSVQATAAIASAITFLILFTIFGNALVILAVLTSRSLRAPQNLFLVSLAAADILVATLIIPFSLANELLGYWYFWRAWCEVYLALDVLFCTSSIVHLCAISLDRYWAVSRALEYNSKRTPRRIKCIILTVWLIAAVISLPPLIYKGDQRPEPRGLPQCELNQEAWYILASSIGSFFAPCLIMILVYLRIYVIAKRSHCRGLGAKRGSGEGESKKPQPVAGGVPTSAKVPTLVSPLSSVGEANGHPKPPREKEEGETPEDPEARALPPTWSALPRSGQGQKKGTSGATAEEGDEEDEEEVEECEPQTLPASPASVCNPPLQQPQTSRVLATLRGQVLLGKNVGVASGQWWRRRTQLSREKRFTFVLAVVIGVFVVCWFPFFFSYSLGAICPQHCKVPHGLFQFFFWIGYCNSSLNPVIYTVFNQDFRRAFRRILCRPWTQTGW
T1 sequence (P22909 whole entry): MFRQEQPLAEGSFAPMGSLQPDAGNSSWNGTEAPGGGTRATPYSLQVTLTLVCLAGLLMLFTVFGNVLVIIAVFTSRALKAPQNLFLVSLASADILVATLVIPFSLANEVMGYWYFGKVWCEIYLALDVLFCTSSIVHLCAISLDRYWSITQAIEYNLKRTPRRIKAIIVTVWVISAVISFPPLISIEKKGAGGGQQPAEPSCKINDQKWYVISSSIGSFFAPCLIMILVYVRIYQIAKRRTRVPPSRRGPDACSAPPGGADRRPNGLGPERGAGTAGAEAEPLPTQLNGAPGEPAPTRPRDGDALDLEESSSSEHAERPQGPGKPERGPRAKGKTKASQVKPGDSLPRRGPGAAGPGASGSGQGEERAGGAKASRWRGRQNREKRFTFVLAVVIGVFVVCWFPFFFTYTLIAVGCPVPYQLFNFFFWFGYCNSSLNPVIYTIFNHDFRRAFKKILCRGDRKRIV
The data set can be described thus: Displacement of [3H]clonidine from alpha-2 adrenergic receptor in Sprague-Dawley rat cortex. The procedure, abridged: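 Male rat cortex homogenised in ice-cold 50 mM Tris/HCl (pH 7.7 at 25 °C), washed by three 50,000 × g spins. Membranes incubated with [3H]clonidine (final 2.0 nM) and 5 test concentrations over a 16-fold range, 25 °C for 30 min. Bound ligand collected by vacuum filtration onto GF/B filters and counted by scintillation. Nonspecific binding defined with 2 μM phentolamine. Run in quadruplicate; IC50 by log-probit, Ki by Cheng-Prusoff.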
In general terms: In a radioligand displacement assay an active substance lowers the binding of a labelled ligand.

Data set [2] can be described thus: Dissociation constant, pKa of the compound. It is filed as physicochemical.
In data set [3] the target is T2, Phenylethanolamine N-methyltransferase (Homo sapiens, UniProt P11086).
T2 sequence (P11086 whole entry): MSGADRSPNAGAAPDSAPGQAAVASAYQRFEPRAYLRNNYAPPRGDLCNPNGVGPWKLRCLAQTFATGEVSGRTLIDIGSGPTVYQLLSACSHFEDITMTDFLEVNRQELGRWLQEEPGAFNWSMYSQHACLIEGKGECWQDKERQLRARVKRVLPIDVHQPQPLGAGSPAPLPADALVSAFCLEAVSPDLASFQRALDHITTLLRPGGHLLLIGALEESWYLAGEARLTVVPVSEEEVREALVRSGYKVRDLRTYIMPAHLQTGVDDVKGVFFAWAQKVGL
Put plainly: Binding affinity to human PNMT.

`NS(=O)(=O)c1ccc2c(c1)CNC(C(F)F)C2` (stereo not drawn): in data set [1], the inhibitory constant (Ki) is over 1000 µM.
Compound `O=[N+]([O-])c1ccc2c(c1)CNC(C(F)F)C2` (racemic) came in with a pKa in data set [2] of 5.83. In data set [1], this compound returned a Ki of over 1000 µM.
In the case of `FC(F)C1Cc2ccc(C(F)(F)F)cc2CN1` (racemic), in data set [1], the Ki amounted to 190 µM.
Compound `O=S(=O)(Nc1ccc(Cl)cc1)c1ccc2c(c1)CNC(C(F)F)C2` (racemic) showed a Ki in data set [1] of over 1000 µM.
The compound `CCCCNS(=O)(=O)c1ccc2c(c1)CNC(C(F)F)C2` (racemic) registered a Ki in data set [1] of over 1000 µM.
On the same count and under the same terms, to `O=[N+]([O-])c1ccc(NS(=O)(=O)c2ccc3c(c2)CNC(C(F)F)C3)cc1` (racemic) belongs over 1000 µM; to `CCNS(=O)(=O)c1ccc2c(c1)CNC(C(F)F)C2` (racemic), over 1000 µM; to `N#Cc1ccc2c(c1)CNC(C(F)F)C2` (racemic), over 1000 µM.
On the same count and under the same terms, in the case of `CS(=O)(=O)c1ccc2c(c1)CNC(C(F)F)C2` (racemic) it was 2500 µM; in that of `FC(F)C1Cc2ccc(I)cc2CN1` (racemic), over 1000 µM; in that of `O=S(=O)(NCC(F)(F)F)c1ccc2c(c1)CNC(C(F)(F)F)C2` (racemic), over 1000 µM.
On the same count and under the same terms, in the case of `CCCNS(=O)(=O)c1ccc2c(c1)CNC(C(F)F)C2` (racemic) it was over 1000 µM; in that of `O=S(=O)(Nc1ccc(Cl)cc1)c1ccc2c(c1)CNC(C(F)(F)F)C2` (racemic), over 1000 µM; in that of `COCCCNS(=O)(=O)c1ccc2c(c1)CNC(C(F)F)C2` (racemic), over 1000 µM.
Compound `COCCCNS(=O)(=O)c1ccc2c(c1)CNC(C(F)(F)F)C2` (racemic) had a Ki in data set [1] of over 1000 µM.
Still for that read-out and setting: to `O=S(=O)(NCC(F)(F)F)c1ccc2c(c1)CNC(C(F)F)C2` (racemic) belongs over 1000 µM.
As for `FC(F)C1Cc2ccccc2CN1` (racemic), the pKa in data set [2] is 6.42. In data set [1], this compound gave a Ki of 150 µM.
As to `FC(F)C1Cc2ccc(Br)cc2CN1` (racemic), the pKa in data set [2] was 6.12. For the same compound, in data set [1], the inhibitory constant (Ki) worked out at 230 µM.
Consider `O=[N+]([O-])c1ccc(NS(=O)(=O)c2ccc3c(c2)CNC(C(F)(F)F)C3)cc1` (racemic), for which the Ki is 110 µM in data set [3] and over 1000 µM in data set [1].
